Measured values: ChEMBL document CHEMBL4689842, “EUbOPEN Chemogenomics Library wave 1” (2021)

Tested on: HEK-293T
Experiment: Multiplex assay against HEK293T;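 as to Population Tubulin-Different-Phenotype (%): share of the cells with healthy nuclei that show this phenotype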
Type: toxicity, cell-based
Conditions: human
Procedure, shortened: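 Tubulin, mitochondrial-mass and membrane-permeability phenotypes are per cents of healthy-nucleus cells. Cells were gated by CellPathfinder machine learning into Hoechst high-intensity objects or normal cells, normal cells into healthy, pyknosed or fragmented nuclei, and pyknosed cells into mitotic or apoptotic. Before that, live cells stained at seeding with Hoechst33342, BioTracker Green Microtubule Cytoskeleton Dye, MitoTracker Red and Annexin V Alexa Fluor 680 were imaged on a CQ1 microscope at 37°C and 5% CO2 after compound addition.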

[1] = 12 h, 1 µM, compound concentration 1 uM, replicate 1
[2] = 12 h, 1 µM, compound concentration 1 uM, replicate 2
[3] = 12 h, 10 µM, compound concentration 10 uM, replicate 1
[4] = 12 h, 10 µM, compound concentration 10 uM, replicate 2
[5] = 24 h, 1 µM, compound concentration 1 uM, replicate 1
[6] = 24 h, 1 µM, compound concentration 1 uM, replicate 2
[7] = 24 h, 10 µM, compound concentration 10 uM, replicate 1
[8] = 24 h, 10 µM, compound concentration 10 uM, replicate 2
[9] = 48 h, 1 µM, compound concentration 1 uM, replicate 1
[10] = 48 h, 1 µM, compound concentration 1 uM, replicate 2
[11] = 48 h, 10 µM, compound concentration 10 uM, replicate 1
[12] = 48 h, 10 µM, compound concentration 10 uM, replicate 2

## O=C(O)c1ccc2cc(-c3ccc(O)c(C45CC6CC(CC(C6)C4)C5)c3)ccc2c1 [O-DEMETHYLATED ADAPALENE]
[1]
  Population Apoptotic (%): 35%
  Population Fragmented Nuclei (%): 6%
  Population Healthy Nuclei (%): 60%
  Population Hoechst High Intensity Objects (%): 5%
  Population Membrane Permeable-Phenotype (%): 1%
  Population Mitochondria Different-Phenotype (%): 70%
  Population Mitotic Cells (%): 64%
  Population Normal (%): 94%
  Population Pyknosed Nuclei (%): 33%
  Population Tubulin-Different-Phenotype (%): 30%
  Total Cell Count: 320
[2]
  Population Apoptotic (%): 12%
  Population Fragmented Nuclei (%): 2%
  Population Healthy Nuclei (%): 57%
  Population Hoechst High Intensity Objects (%): 4%
  Population Membrane Permeable-Phenotype (%): 8%
  Population Mitochondria Different-Phenotype (%): 15%
  Population Mitotic Cells (%): 87%
  Population Normal (%): 95%
  Population Pyknosed Nuclei (%): 40%
  Population Tubulin-Different-Phenotype (%): 17%
  Total Cell Count: 214
[3]
  Population Apoptotic (%): 53%
  Population Fragmented Nuclei (%): 21%
  Population Healthy Nuclei (%): 33%
  Population Hoechst High Intensity Objects (%): 15%
  Population Mitochondria Different-Phenotype (%): 52%
  Population Mitotic Cells (%): 46%
  Population Normal (%): 84%
  Population Pyknosed Nuclei (%): 45%
  Population Tubulin-Different-Phenotype (%): 14%
  Total Cell Count: 204
[4]
  Population Apoptotic (%): 14%
  Population Fragmented Nuclei (%): 8%
  Population Healthy Nuclei (%): 43%
  Population Hoechst High Intensity Objects (%): 5%
  Population Membrane Permeable-Phenotype (%): 3%
  Population Mitochondria Different-Phenotype (%): 6%
  Population Mitotic Cells (%): 85%
  Population Normal (%): 94%
  Population Pyknosed Nuclei (%): 47%
  Population Tubulin-Different-Phenotype (%): 11%
  Total Cell Count: 228
[5]
  Population Apoptotic (%): 37%
  Population Fragmented Nuclei (%): 5%
  Population Hoechst High Intensity Objects (%): 5%
  Population Membrane Permeable-Phenotype (%): 6%
  Population Mitochondria Different-Phenotype (%): 44%
  Population Mitotic Cells (%): 62%
  Population Normal (%): 94%
  Population Pyknosed Nuclei (%): 19%
  Population Tubulin-Different-Phenotype (%): 24%
  Total Cell Count: 354
[6]
  Population Apoptotic (%): 13%
  Population Fragmented Nuclei (%): 6%
  Population Healthy Nuclei (%): 75%
  Population Hoechst High Intensity Objects (%): 1%
  Population Membrane Permeable-Phenotype (%): 13%
  Population Mitochondria Different-Phenotype (%): 14%
  Population Mitotic Cells (%): 86%
  Population Normal (%): 98%
  Population Pyknosed Nuclei (%): 18%
  Population Tubulin-Different-Phenotype (%): 26%
  Total Cell Count: 257
[7]
  Population Apoptotic (%): 52%
  Population Fragmented Nuclei (%): 16%
  Population Healthy Nuclei (%): 43%
  Population Hoechst High Intensity Objects (%): 20%
  Population Membrane Permeable-Phenotype (%): 1%
  Population Mitochondria Different-Phenotype (%): 34%
  Population Mitotic Cells (%): 47%
  Population Normal (%): 79%
  Population Pyknosed Nuclei (%): 40%
  Population Tubulin-Different-Phenotype (%): 14%
  Total Cell Count: 218
[8]
  Population Apoptotic (%): 25%
  Population Fragmented Nuclei (%): 11%
  Population Healthy Nuclei (%): 50%
  Population Hoechst High Intensity Objects (%): 11%
  Population Membrane Permeable-Phenotype (%): 4%
  Population Mitochondria Different-Phenotype (%): 17%
  Population Mitotic Cells (%): 75%
  Population Normal (%): 88%
  Population Pyknosed Nuclei (%): 38%
  Population Tubulin-Different-Phenotype (%): 16%
  Total Cell Count: 234
[9]
  Population Apoptotic (%): 26%
  Population Fragmented Nuclei (%): 10%
  Population Hoechst High Intensity Objects (%): 6%
  Population Membrane Permeable-Phenotype (%): 2%
  Population Mitochondria Different-Phenotype (%): 13%
  Population Mitotic Cells (%): 73%
  Population Normal (%): 93%
  Population Tubulin-Different-Phenotype (%): 10%
  Total Cell Count: 565
[10]
  Population Apoptotic (%): 15%
  Population Fragmented Nuclei (%): 9%
  Population Healthy Nuclei (%): 80%
  Population Hoechst High Intensity Objects (%): 2%
  Population Membrane Permeable-Phenotype (%): 11%
  Population Mitochondria Different-Phenotype (%): 1%
  Population Mitotic Cells (%): 84%
  Population Normal (%): 97%
  Population Pyknosed Nuclei (%): 9%
  Population Tubulin-Different-Phenotype (%): 19%
  Total Cell Count: 390
[11]
  Population Apoptotic (%): 51%
  Population Fragmented Nuclei (%): 21%
  Population Healthy Nuclei (%): 30%
  Population Hoechst High Intensity Objects (%): 19%
  Population Membrane Permeable-Phenotype (%): 1%
  Population Mitochondria Different-Phenotype (%): 22%
  Population Mitotic Cells (%): 48%
  Population Normal (%): 80%
  Population Pyknosed Nuclei (%): 48%
  Population Tubulin-Different-Phenotype (%): 16%
  Total Cell Count: 217
[12]
  Population Apoptotic (%): 32%
  Population Fragmented Nuclei (%): 12%
  Population Healthy Nuclei (%): 33%
  Population Hoechst High Intensity Objects (%): 9%
  Population Mitochondria Different-Phenotype (%): 2%
  Population Mitotic Cells (%): 67%
  Population Normal (%): 90%
  Population Pyknosed Nuclei (%): 53%
  Population Tubulin-Different-Phenotype (%): 10%
  Total Cell Count: 243
